Results from different studies.
Protocols differ between the studies behind these lines.
FGFR3 G697C: Fibroblast growth factor receptor 3 (FGFR3, Homo sapiens, UniProt P22607, G697C)
FGFR3: Fibroblast growth factor receptor 3 (FGFR3, Homo sapiens, UniProt P22607)

COc1ccc2cc(OCC3(C(=O)O)CN(C(=O)c4ccc(F)cc4)C3)ccc2c1 — remaining binding (FGFR3 G697C; cell-free assay, competition with immobilised ligand; 1 µM): 88%
O=C(Nc1c[nH]nc1C(=O)NC1CCNCC1)c1cc(F)cc(F)c1 — remaining binding (FGFR3; binding, competition with immobilised ligand; 1 µM): 100%
O=C(c1ccc(Nc2ncc(Cl)c(-c3ccc(Cl)s3)n2)cc1)N1CCC(N2CCCC2)CC1 — remaining binding (FGFR3 G697C; binding, competition with immobilised ligand; 1 µM): 4.9%
CN(CCCC(F)(F)F)c1nccc(-c2cnn3ncccc23)n1 — remaining binding (FGFR3; binding; 1 µM): 93%
CSc1cccnc1N1CCN(Cc2nc3ccccc3[nH]2)CC1 — remaining binding (FGFR3 G697C; cell-free assay, competition with immobilised ligand; 1 µM): 100%
c1cnn2ncc(-c3ccnc(N4CCC45COC5)n3)c2c1 — remaining binding (FGFR3; binding; 1 µM): 100%
CN1CCN(c2ccc(Nc3nccc(-c4ccccc4)n3)cc2C(F)(F)F)CC1 — remaining binding (FGFR3 G697C; binding; 10 µM): 86%
COc1ncc2cc3ccccc3nc2c1C#N — remaining binding (FGFR3 G697C; cell-free assay, competition with immobilised ligand; 5 µM): 96%
CCN1CCN(Cc2ccc(C(=O)Nc3ccc(C)c(Oc4ccc5c(c4)CC(=O)N5)c3)cc2C(F)(F)F)CC1 — remaining binding (FGFR3 G697C; binding, competition with immobilised ligand; 1 µM): 88%
C=CC(=O)N1CCC(C(=O)NCC(=O)N2CCN(c3nc(-c4cnc(N)nc4C(F)F)nc(N4CCOCC4)n3)CC2)CC1 — remaining binding (FGFR3 G697C; binding, competition with immobilised ligand; 1 µM): 99%
O=C(NCC1CCOCC1)c1n[nH]cc1NC(=O)c1c(F)cccc1F — remaining binding (FGFR3; binding, competition with immobilised ligand; 1 µM): 100%
COc1cnc(Nc2cccc(S(N)(=O)=O)c2)nc1N1CCN(c2ccccc2)CC1 — remaining binding (FGFR3 G697C; binding, competition with immobilised ligand; 1 µM): 100%
COCCOc1nc(-c2ccc(Cl)nc2)nc2c1CN(C(=O)c1ncn3ccccc13)CC2 — remaining binding (FGFR3 G697C; cell-free assay, competition with immobilised ligand; 0.1 µM): 100%
CNC(=O)[C@@H]1CC[C@@H](n2c(-c3ccc4cnccc4c3)nc3ccc(C(=O)NCc4cccc(C(N)=O)c4)cc32)C1 — remaining binding (FGFR3 G697C; binding, competition with immobilised ligand; 1 µM): 93%
O=C(NCCCN1CCOCC1)c1ccc(Nc2nccc(-c3cc4ccccc4s3)n2)cc1 — remaining binding (FGFR3 G697C; binding, competition with immobilised ligand; 1 µM): 79%
Nc1ncc2c(n1)-c1c([nH]c3ccc(C#CC4CC4)cc13)CCCC2 — remaining binding (FGFR3; binding, competition with immobilised ligand; 1 µM): 95%
CCCOc1ccc([C@H]2[C@H](C(=O)O)[C@@H](c3ccc4c(c3)OCO4)CN2CC(=O)Nc2c(CC)cccc2CC)cc1 — remaining binding (FGFR3 G697C; cell-free assay, competition with immobilised ligand; 1 µM): 85%
CN(C)c1nccc(-c2cnc3ncccn23)n1 — remaining binding (FGFR3 G697C; binding; 1 µM): 99%
CCC(=O)N[C@H]1CC[C@@H](C(=O)N(C)c2ccc(-c3nc4ccccc4o3)cc2)C1 — remaining binding (FGFR3 G697C; cell-free assay, competition with immobilised ligand; 1 µM): 100%
FC(F)(F)Oc1cccc(-c2cnc3ccc(-c4ccncc4)nn23)c1 — remaining binding (FGFR3; cell-free assay, competition with immobilised ligand; 5 µM): 86%
C[C@@H]1CCN(c2nccc(-c3cnn4ncccc34)n2)C1 — remaining binding (FGFR3; binding; 1 µM): 90%
C[C@@H]1CN(c2ccc3ncc(-c4ccc5[nH]nc(C6CC6)c5c4)n3n2)C[C@H](C)O1 — remaining binding (FGFR3; binding, competition with immobilised ligand; 50 nM): 100%
Cc1cc(-n2nc(Cc3cc(F)cc(C(F)(F)F)c3)nc2C)ccc1C(N)=O — remaining binding (FGFR3 G697C; cell-free assay, competition with immobilised ligand; 1 µM): 100%
COc1cnc(Nc2cccc(S(N)(=O)=O)c2)nc1N1CCN(c2ccccc2)C(=O)C1 — remaining binding (FGFR3 G697C; binding, competition with immobilised ligand; 1 µM): 92%
Cc1cnn2ncc(-c3ccnc(N(C)C)n3)c2c1 — remaining binding (FGFR3; binding; 1 µM): 100%
CC(C)(C)c1ccc(-c2nc(CBr)nn2-c2cccc(O)c2)cc1 — remaining binding (FGFR3; cell-free assay, competition with immobilised ligand; 10 µM): 93%
F[C@@H]1CCN(c2nccc(-c3cnn4ncccc34)n2)C1 — remaining binding (FGFR3 G697C; binding; 1 µM): 79%
Cn1nc(C(=O)NCc2ccc(C(=O)O)cc2)cc1-c1ccc2[nH]ccc2c1 — remaining binding (FGFR3 G697C; cell-free assay, competition with immobilised ligand; 0.1 µM): 82%
c1cncc(-c2cccc(Nc3nccc(NC4CCCCC4)n3)c2)c1 — remaining binding (FGFR3; binding, competition with immobilised ligand; 10 µM): 60%
Cc1cnc(Nc2ccc(C(=O)N3CCC(N4CCCC4)CC3)cc2)nc1-c1cc2ccccc2s1 — remaining binding (FGFR3 G697C; binding, competition with immobilised ligand; 1 µM): 16%
C[C@@H](c1ccc(-n2cnc3c(N)ncnc32)cc1)N1CCc2nn(C)c(Cc3ccccc3)c2C1=O — remaining binding (FGFR3; binding, competition with immobilised ligand; 0.1 µM): 80%
O=C(c1ccc(Nc2ncc(Cl)c(-c3cc4ccccc4s3)n2)cc1)N1CCC(N2CCCC2)CC1 — remaining binding (FGFR3 G697C; binding, competition with immobilised ligand; 1 µM): 34%
CC1CCCN1c1nccc(-c2cnn3ncccc23)n1 (stereo not shown) — remaining binding (FGFR3 G697C; binding; 1 µM): 86%
O=C(c1ccc(Nc2nccc(-c3cc4ccccc4s3)n2)cc1)N1CCC(N2CCCC2)CC1 — remaining binding (FGFR3 G697C; binding, competition with immobilised ligand; 1 µM): 77%
O=C(NCc1ncc(C(F)(F)F)cc1Cl)c1ccc2c(c1)C1(CCS(=O)(=O)CC1)[C@H](C1CC1)N2S(=O)(=O)c1ccc(F)cc1 — remaining binding (FGFR3 G697C; cell-free assay, competition with immobilised ligand; 1 µM): 100%
N[C@@H]1CCN(c2nccc(-c3cnn4ncccc34)n2)C1 — remaining binding (FGFR3; binding; 1 µM): 100%
O=C(NCCCN1CCOCC1)c1ccc(Nc2ncc(Cl)c(-c3ccc(Cl)s3)n2)cc1 — remaining binding (FGFR3 G697C; binding, competition with immobilised ligand; 1 µM): 32%
